# Source: PubChem BioAssay (several laboratories)
# SENP7 block: SENP7 protease inhibition; Q9BQF6; recombinant SENP7, Z-RLRGG-aminoluciferin luminescence, 40 min; inhibition, % at 5 µM; hit rate 1.5% among 330,000; AID 434973;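 active = inhibition above about 50% at the single test dose, limit read from the data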;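 also: plate controls were DMSO with enzyme for no effect and no enzyme buffer wells for full effect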
# Target sequence (Q9BQF6 706-1050 limits assumed): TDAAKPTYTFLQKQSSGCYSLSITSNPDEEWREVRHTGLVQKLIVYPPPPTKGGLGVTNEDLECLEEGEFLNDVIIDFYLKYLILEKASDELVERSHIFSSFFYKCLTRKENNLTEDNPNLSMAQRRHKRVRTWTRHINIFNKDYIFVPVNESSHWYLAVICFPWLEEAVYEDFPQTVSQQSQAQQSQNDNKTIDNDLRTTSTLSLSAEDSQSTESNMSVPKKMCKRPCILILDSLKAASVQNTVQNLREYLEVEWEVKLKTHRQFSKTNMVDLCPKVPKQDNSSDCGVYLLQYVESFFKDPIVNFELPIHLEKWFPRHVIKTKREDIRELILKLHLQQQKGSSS
# SENP6 block: SENP6 protease inhibition; Q9GZR1; Recombinant SENP6 catalytic domain, aminoluciferin luminescence; inhibition, % at 10 µM; hit rate 1.8% among 330,000; AID 2599;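 active = inhibition above about 50% at the single tested dose, limit read from the data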;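 also: plate controls were DMSO wells with enzyme for no effect and DMSO wells lacking enzyme for full effect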
# Platelet DG rel: platelet dense granule release activity; inhibition, %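 (compounds screened at 7.5 µM in platelet-rich plasma)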; hit rate 0.22% among 300,000; human platelet-rich plasma, SFLLRN dense granule ATP release, luminescence;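 active = mean replicate score, as percent of positive control, at or above 50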
# SENP8 block-1: blocks human SENP8 cleavage of Nedd8 substrate; Q96LD8; inhibition, % at 20 µM; AID 602440; recombinant SENP8, Nedd8 substrate fluorescence; hit rate 0.64% among 360,000; in the data active = inhibition mostly above about 40%, no sharp cut-off; inactive = mostly below about 27%
# SENP8 block-2: blocks the human protease SENP8. hit rate 1.2% among 330,000. purified SENP8, Z-RLRGG-aminoluciferin cleavage, luminescence. inhibition, % at 10 µM. Q96LD8. AID 2540; in the data active = inhibition above about 50%
# SENP1 inh: inhibitors of human SENP1 SUMO protease catalytic domain; Q9P0U3; hit rate 0.21% among 360,000; inhibition, % at 10 µM; recombinant SENP1 catalytic domain, CyPet-SUMO1-YPet FRET cleavage; AID 624204;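 active = inhibition at least 30% at 10 µM, raw YFP signal under a set limit, fluorescence ratio 0.5 to 1.5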;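 also: 0% = enzyme with DMSO and 100% = no enzyme wells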
#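 Material: hSENP1 catalytic domain, recombinant; medium: Tris pH 8 with BME, BSA, NP40 and catalase; compound: single concentration of 10 µM compound, 0.5% DMSO final; technique: FRET read of cyan and yellow fluorescence; timing: 50 min enzyme reaction, room temperature, light-protected; reagent: SFCypet-SUMO1-SFYpet substrate at 25 nM; control set: no-enzyme low, enzyme-DMSO high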
# Active calls of the source: *; · = no result shown. Hits are enriched below; roughly 2.6% of the tested compounds scored in any of these assays.
SMILES,SENP7 block,SENP6 block,Platelet DG rel,SENP8 block-1,SENP8 block-2,SENP1 inh
O=c1/c(=C\c2cc([N+](=O)[O-])cc([N+](=O)[O-])c2O)sc2nc3ccccc3n12,-9,15,·,17,2,91*
N/C(=N\OC(=O)c1cc(Cl)ccc1Cl)c1ccccn1,76*,51*,7,11,65*,1
Cn1cc(S(=O)(=O)N2CCCC2)cc1C(=O)N1CCN(c2cccc(Cl)c2)CC1,-3,2,59*,2,8,2
COc1ccc(-c2cn(CCC(=O)O)c(-c3ccncc3)n2)cc1,-1,-9,·,-132,-10,4
Cc1cccc(-c2nc3cc(NC(=O)C4CCCO4)ccc3o2)c1 (stereo unspecified),·,·,59*,-410,·,-2
CCN1CCN(C(=O)C(C)Sc2nc3nc(C)cc(C)n3n2)CC1 (stereo unspecified),-2,-11,·,8,-3,0
O=C(Nc1ccccc1Cl)OCC#CCOC(=O)Nc1ccccc1Cl,·,·,·,10,·,3
CCC(=O)Nc1cccc(C(=O)OCC(=O)c2ccccc2Cl)c1,-2,13,8,5,-13,1
Nc1ccc(Oc2ccc3nc(-c4ccccc4)c(-c4ccc([N+](=O)[O-])cc4)nc3c2)cc1,11,-9,-13,43*,-6,3
CCOC(=O)CC1C(=O)NCCN1c1nc2ccc(C)cn2c(=O)c1/C=C1\SC(=S)N(CC(C)C)C1=O (stereo unspecified),12,-4,4,48*,-2,-14
COc1cc(/C=C2/S/C(=N/S(=O)(=O)Cc3ccccc3)NC2=O)c([N+](=O)[O-])cc1OC,6,9,-1,42*,2,11
O=C(COC(=O)[C@H](Cc1c[nH]c2ccccc12)NC(=O)c1ccc(Cl)cc1)Nc1ccc2c(c1)OCO2,-2,-10,3,18,0,-1
Cc1ccnn1-c1ccc(C(=O)OCC(=O)Nc2ccc(F)cc2)cc1,7,9,·,22,-10,0
O=C(c1[nH]c(C(F)(F)F)nc1-c1ccccc1)N1CCN(c2cccc(C(F)(F)F)n2)CC1,·,·,·,-50,·,0
O=C(c1cccc(-c2ccccc2)c1)N1CC[C@@H](N2CCC(O)CC2)[C@H](O)C1,-1,9,14,13,-2,-105
CCOC(=O)c1c(C)[nH]c(N=Nc2ccc(OC)cc2)c1C,17,61*,8,49*,33,-1
COCOCCn1cc(CN2CCS(=O)(=O)N(Cc3ccc(-c4ccc(F)nc4)cc3)C(CC(C)C)C2=O)nn1 (stereo unspecified),·,·,·,-15,·,-3
O=C(Nc1nc2ccccc2c2nc3ccccc3n12)c1ccc(F)cc1,-1,-5,-1,·,3,·
CC(C)Cc1csc(NC(=O)c2ccc(F)cc2)c1C(=O)O,2,89*,9,-49,84*,1
Cc1cc(NS(=O)(=O)c2ccc(NC(=O)c3cnc4scc(C)n4c3=O)cc2)nc(C)n1,8,11,-5,-254,10,1
COc1ccc(Cl)cc1C(=O)Nc1ccc2c(c1)OCCO2,-12,-20,1,22,-12,-1
Oc1ccc(N=Nc2cccc(C(F)(F)F)c2)cc1C=Nc1ccc(N2CCOCC2)cc1,11,66*,6,36*,43,9
CC(=NNC(=O)c1cccs1)c1ccc2c(c1)OCCO2,-14,-2,·,-49,-11,-1
CN(C)c1ccc(Cc2cc3c(O)ccc(O)c3cc(Cc3ccc(N(C)C)cc3)c2=O)cc1,·,·,·,52*,·,7
Cc1cc2c(cc1C)-n1nnnc1C(N1CCCC1)C(=O)N2 (stereo unspecified),·,·,·,0,·,0
SMILES,SENP7 block,SENP6 block,Platelet DG rel,SENP8 block-1,SENP8 block-2,SENP1 inh
Cc1coc2c1C(=O)C(=O)c1c-2ccc2c1CCCC2(C)C,7,45,-1,61*,-4,4
Nc1ccc(C(=O)N/N=C\c2ccc(OC(=O)c3ccccc3Cl)cc2)cc1,-1,-16,3,-46,-4,-1
N/C(=N\OC(=O)c1ccccc1)c1ccncc1,36,47,-2,1,21,1
O=C1c2ccccc2CCC12OC2c1ccc([N+](=O)[O-])cc1 (stereo unspecified),·,·,·,17,·,2
CCN(CC)c1ccc(NC2=C(Cl)C(=O)c3ccccc3C2=O)cc1,·,·,·,50*,·,0
CCCCC[n+]1ccn(C2=C([O-])c3ccccc3C(=O)/C2=N\S(=O)(=O)c2ccc(Cl)cc2)c1,19,47,4,71*,19,-3
Cc1cccc2c(N=Nc3ccc(S(=O)(=O)Nc4ccc(Cl)cc4)cc3[N+](=O)[O-])c(O)[nH]c12,-2,-13,-5,40*,1,5
O=C(O)c1ccc(N2C(=O)/C(=C/C=C/c3ccccc3)SC2=S)cc1,2,6,-3,13,1,7
